Test [1] in a line: Percent reduction in leukocytes following elastase challenge/treatment. Further details: concentration or dose not given beside the values. The class given is functional. Summed up: (§1)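 Male Syrian hamsters (90–110 g), anaesthetised with brevital sodium (30 mg/kg ip), received intratracheal HNE (400 μg in 0.01 M PBS). Test agent was given intratracheally, either admixed with the enzyme or predosed (shortest interval 6 h). Dose interval is the longest with significant lesion inhibition. At 24 h, wet lung weight/body weight and lavage red/white cells (Coulter) were measured. Results are % reduction scaled between the HNE and saline controls (p = 0.05).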

Test [2] has as its system Cricetinae gen. sp. The test can be described thus: Dose interval reported as the longest interval at which significant inhibition of HNE induced uM Dose of HNE used was 400 ug/hamster. The class given is functional. Summed up:
as §1

Test [3] in a line: Percentage reduction in erythrocytes following elastase challenge/treatment. The class given is functional. Also on record: concentration or dose not given beside the values. Summed up: as §1
Another test addresses T1, Neutrophil elastase (Homo sapiens, UniProt P08246).
T1 sequence (P08246 whole entry): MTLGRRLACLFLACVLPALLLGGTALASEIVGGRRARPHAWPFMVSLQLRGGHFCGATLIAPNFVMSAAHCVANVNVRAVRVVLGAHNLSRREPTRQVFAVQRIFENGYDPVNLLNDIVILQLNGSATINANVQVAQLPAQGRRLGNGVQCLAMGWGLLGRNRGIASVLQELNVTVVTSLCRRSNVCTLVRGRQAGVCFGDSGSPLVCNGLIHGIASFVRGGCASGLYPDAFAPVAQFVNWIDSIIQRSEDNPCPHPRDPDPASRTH
The test can be described thus: Inhibition of human neutrophil elastase-catalyzed hydrolysis of the synthetic substrate MeO-Suc-Ala-Ala-Pro-Val-pNa.

Test [4] concerns the target T2, Neutrophil elastase (Homo sapiens) (UniProt P08246).
T2 sequence (whole entry): T1 sequence (P08246 whole entry)
As to conditions: Lung.

Test [5] can be described thus: Evaluated for the percent reduction relative to HNE and saline controls of red blood cells. An asterisk (*) indicates (p = 0.05). The class given is functional. Summed up:
as §1

The nature of test [6]: Evaluated for the percent reduction relative to HNE and saline controls of red blood cells. The class given is functional. The procedure, abridged: as §1
The nature of test [7]: Evaluated for the percent reduction relative to HNE and saline controls of white blood cells. The class given is functional. The procedure, abridged:
as §1

Test [8] deals with Cricetinae gen. sp. The test can be described thus: Compound is evaluated for wet lung weight (LW) relative to body weight (Bw).Value is statistically significant relative to control (p = 0.05). The class given is functional. Summed up: as §1

The Ki is a dissociation constant, usually derived from enzyme kinetics or from competition with a known ligand.

`CC(C)[C@H](NC(=O)[C@@H]1CCCN1C(=O)[C@@H](NC(=O)c1ccc(C(=O)NS(=O)(=O)c2ccc(Cl)cc2)cc1)C(C)C)C(=O)c1nc2ccccc2o1`: the Reduction in test [1] is given as 84%; in test [3], 80%. This compound came in with a Dose interval in the test on Cricetinae gen. sp. [2] of 6 h.

`COC(=O)c1ccc2oc(C(=O)[C@@H](NC(=O)[C@@H]3CCCN3C(=O)[C@@H](NC(=O)c3ccc(NS(=O)(=O)C(F)(F)F)cc3)C(C)C)C(C)C)nc2c1`: the Reduction in test [1] worked out at 77%; in [3], 82%. At Neutrophil elastase, this compound came in with a Ki of 0.3 nM. For the same compound, the Lw/Bw in test [4] is 71.

In the case of `CC(C)[C@H](NC(=O)[C@@H]1CCCN1C(=O)[C@@H](NC(=O)OCc1ccccc1)C(C)C)C(=O)c1nc2cc(C#N)ccc2o1`, the Ki at Neutrophil elastase stood at 1.8 nM.

On to `CC(C)[C@H](NC(=O)[C@@H]1CCCN1C(=O)[C@@H](NC(=O)c1ccc(C(=O)O)cc1)C(C)C)C(=O)c1nc2ccccc2o1`, for which the Reduction in test [1] was -1%; in test [5], 49%.

`CC(C)[C@H](NC(=O)[C@@H]1CCCN1C(=O)[C@@H](NC(=O)OCc1ccccc1)C(C)C)C(=O)c1nc2cc(CO[Si](C)(C)C(C)(C)C)ccc2o1` came in with a Ki on Neutrophil elastase of 0.43 nM.

Take `CC(C)[C@H](NC(=O)[C@@H]1CCCN1C(=O)[C@@H](NC(=O)OCc1ccccc1)C(C)C)C(=O)c1nc2cc(CC(=O)O)ccc2o1`: affinity on Neutrophil elastase was put at a Ki of 4.4 nM.

At Neutrophil elastase, `COc1ccc2oc(C(=O)[C@@H](NC(=O)[C@@H]3CCCN3C(=O)[C@@H](NC(=O)OCc3ccccc3)C(C)C)C(C)C)nc2c1` showed a Ki of 1.9 nM.

As to `CC(C)[C@H](NC(=O)[C@@H]1CCCN1C(=O)[C@@H](NC(=O)c1ccc(C(=O)NS(=O)(=O)c2ccccc2)cc1)C(C)C)C(=O)c1nc2ccccc2o1`, the Reduction worked out at 64% in test [1] and 58% in test [3]. The same compound registered a Ki at Neutrophil elastase of 0.5 nM. This compound came in with a Dose interval in the test on Cricetinae gen. sp. [2] of 6 h. This compound yielded a Lw/Bw in test [4] of 29.

`CC(C)[C@H](NC(=O)[C@@H]1CCCN1C(=O)[C@@H](NC(=O)c1ccc(C(=O)NS(=O)(=O)c2ccc(Cl)cc2)cc1)C(C)C)C(=O)c1nc2cc(C(=O)O)ccc2o1`: the Reduction stood at 66% in [1] and 94% in test [3]. Also, the Ki on Neutrophil elastase worked out at 0.65 nM. The compound further gave a Lw/Bw in test [4] of 63.

Turning to `CC(C)[C@H](NC(=O)[C@@H]1CCCN1C(=O)[C@@H](NC(=O)c1ccc(C(=O)NS(=O)(=O)c2ccc(Cl)cc2)cc1)C(C)C)C(=O)c1nc2cc(CO)ccc2o1`, the Reduction in test [1] turned out to be 39%; in test [3] it was 46%. For the same compound, at Neutrophil elastase, the Ki amounted to 0.66 nM. This compound came in with a Lw/Bw in test [4] of 30.

Consider `CC(C)[C@H](NC(=O)[C@@H]1CCCN1C(=O)[C@@H](NC(=O)OCc1ccccc1)C(C)C)C(=O)c1nc2cc(CO)ccc2o1`, for which, on Neutrophil elastase, the Ki was determined as 2.4 nM.

On to `CC(C)[C@H](NC(=O)[C@@H]1CCCN1C(=O)[C@@H](NC(=O)OCc1ccccc1)C(C)C)C(=O)c1nc2cc(C(=O)ON)ccc2o1`, for which the Ki on Neutrophil elastase is 1 nM.

`COC(=O)Cc1ccc2oc(C(=O)[C@@H](NC(=O)[C@@H]3CCCN3C(=O)[C@@H](NC(=O)OCc3ccccc3)C(C)C)C(C)C)nc2c1`: at Neutrophil elastase, the inhibition constant (Ki) was found to be 1.1 nM.

As to `CC(C)[C@H](NC(=O)[C@@H]1CCCN1C(=O)[C@@H](NC(=O)c1ccc(C(=O)NS(C)(=O)=O)cc1)C(C)C)C(=O)c1nc2ccccc2o1`, the Reduction stood at 78% in test [1] and 84% in [3]. In addition, affinity on Neutrophil elastase was put at a Ki of 4.6 nM. For the same compound, the Lw/Bw in [4] was 87.

As for `COC(=O)c1ccc2oc(C(=O)[C@@H](NC(=O)[C@@H]3CCCN3C(=O)[C@@H](NC(=O)c3ccc(NC(=O)NS(=O)(=O)c4ccc(Cl)cc4)cc3)C(C)C)C(C)C)nc2c1`, the Reduction in test [1] is -31%; in test [3] it was 13%. Further, the affinity on Neutrophil elastase corresponds to a Ki of 0.06 nM. Moreover, the Lw/Bw in test [4] stood at 48.

In the case of `COC(=O)c1ccc2oc(C(=O)[C@@H](NC(=O)[C@@H]3CCCN3C(=O)[C@@H](NC(=O)OCc3ccccc3)C(C)C)C(C)C)nc2c1`, the affinity at Neutrophil elastase, expressed as Ki, was 0.37 nM.

In the case of `COC(=O)c1ccc2oc(C(=O)[C@@H](NC(=O)[C@@H]3CCCN3C(=O)[C@@H](NC(=O)c3ccc(C(=O)NS(=O)(=O)c4ccc(Cl)cc4)cc3)C(C)C)C(C)C)nc2c1`, the Reduction in [1] is reported as -32%; in [3] it was 71%. Moreover, the Ki on Neutrophil elastase was determined as 0.1 nM. The compound further displayed a Lw/Bw in test [4] of 67.

As for `CC(C)[C@H](NC(=O)[C@@H]1CCCN1C(=O)[C@@H](NC(=O)c1ccc(NC(=O)NS(=O)(=O)c2ccccc2)cc1)C(C)C)C(=O)c1nc2ccccc2o1`, the Reduction is 31% in test [1] and 62% in test [3]. Further, on Neutrophil elastase, the Ki came to 0.6 nM. Besides, in test [4], the Lw/Bw was found to be 63.

Turning to `CC(C)[C@H](NC(=O)[C@@H]1CCCN1C(=O)[C@@H](NC(=O)c1ccc(C(=O)OC(C)(C)C)cc1)C(C)C)C(=O)c1nc2ccccc2o1`, the Reduction in test [6] is recorded as 29%; in test [7], -14%. Moreover, the Lw/Bw with Cricetinae gen. sp. [8] is given as 41.

On to `COc1ccc2oc(C(=O)[C@@H](NC(=O)[C@@H]3CCCN3C(=O)[C@@H](NC(=O)c3ccc(C(=O)NS(=O)(=O)c4ccc(Cl)cc4)cc3)C(C)C)C(C)C)nc2c1`, for which the Reduction was found to be 24% in test [1] and 21% in test [3]. This compound also yielded a Ki at Neutrophil elastase of 0.66 nM. For the same compound, the Lw/Bw in test [4] turned out to be 48.

For `CC(C)[C@H](NC(=O)[C@@H]1CCCN1C(=O)[C@@H](NC(=O)c1ccc(C(=O)NS(=O)(=O)c2ccc(Cl)cc2)cc1)C(C)C)C(=O)c1nc2cc(O)ccc2o1`, the Reduction in [1] came out at 40%; in [3], 57%. This compound had a Lw/Bw in test [4] of 38.

Take `CC(C)[C@H](NC(=O)[C@@H]1CCCN1C(=O)[C@@H](NC(=O)c1ccc(S(N)(=O)=O)cc1)C(C)C)C(=O)c1nc2ccccc2o1`: the Reduction in test [1] is -42%; in test [3], -44%.

Consider `COC(=O)c1ccc(C(=O)N[C@H](C(=O)N2CCC[C@H]2C(=O)N[C@H](C(=O)c2nc3ccccc3o2)C(C)C)C(C)C)cc1`, for which the values for the Reduction in test [6] and in [1] were 17% and -5%, respectively.

With `COC(=O)c1ccc2oc(C(=O)[C@@H](NC(=O)[C@@H]3CCCN3C(=O)[C@@H](NC(=O)c3ccc(S(N)(=O)=O)cc3)C(C)C)C(C)C)nc2c1`, the results for the Reduction in [1] and in test [3] were 30% and -32%, respectively. In [4], this compound had a Lw/Bw of 15.

As for `COC(=O)c1ccc2nc(C(=O)[C@@H](NC(=O)[C@@H]3CCCN3C(=O)[C@@H](NC(=O)c3ccc(C(=O)NS(=O)(=O)c4ccc(Cl)cc4)cc3)C(C)C)C(C)C)oc2c1`, the Reduction came out at 72% in test [1] and 76% in test [3].

In turn, `COC(=O)c1ccc2nc(C(=O)[C@@H](NC(=O)[C@@H]3CCCN3C(=O)[C@@H](NC(=O)OCc3ccccc3)C(C)C)C(C)C)oc2c1` showed a Ki at Neutrophil elastase of 0.55 nM.

Take `CC(C)[C@H](NC(=O)[C@@H]1CCCN1C(=O)[C@@H](NC(=O)c1ccc(NC(=O)NS(=O)(=O)c2ccc(Cl)cc2)cc1)C(C)C)C(=O)c1nc2ccccc2o1`: the Reduction is listed as 82% in test [1] and 68% in test [3]. For the same compound, in the test on Cricetinae gen. sp. [2], the Dose interval was 6 h.

On to `CC(C)[C@H](NC(=O)[C@@H]1CCCN1C(=O)[C@@H](NC(=O)OCc1ccccc1)C(C)C)C(=O)c1nc2cc(Cl)ccc2o1`, for which the Ki on Neutrophil elastase turned out to be 1.1 nM.

With `CC(C)[C@H](NC(=O)[C@@H]1CCCN1C(=O)[C@@H](NC(=O)c1ccc(C(=O)NS(=O)(=O)C(C)C)cc1)C(C)C)C(=O)c1nc2ccccc2o1`, the Reduction in test [1] came to 70%; in test [3], 60%. This compound yielded a Ki at Neutrophil elastase of 1.5 nM. In addition, in test [4], the Lw/Bw amounted to 68.

The compound `CC(C)[C@H](NC(=O)[C@@H]1CCCN1C(=O)[C@@H](NC(=O)OCc1ccccc1)C(C)C)C(=O)c1nc2cc(C(=O)O)ccc2o1` displayed a Ki on Neutrophil elastase of 4.2 nM.

(Values after ChEMBL document CHEMBL1128453, “Peptidyl alpha-ketoheterocyclic inhibitors of human neutrophil elastase. 3. In vitro and in vivo potency of a series of peptidyl alpha-ketobenzoxazoles” (J Med Chem, 1995).)
